Measured values reported in ChEMBL document CHEMBL2375278, “Small-molecule inhibitors of cathepsin L incorporating functionalized ring-fused molecular frameworks” (Bioorg Med Chem Lett, 2013).

Assays:
[1] = species: Homo sapiens; test: Selectivity ratio of IC50 for human liver Cathepsin B to IC50 for human liver Cathepsin L
[2] = target: Procathepsin L (Homo sapiens, UniProt P07711); test: Inhibition of human liver Cathepsin L using Z-Phe-Arg-aminomethylcoumarin as substrate incubated for 5 mins prior to substrate addition measured for 5 mins by fluorometric analysis
Outline: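 Assay run with 2% DMSO in the well and a five-minute pre-incubation before substrate. Substrate was used at 50 µM. Activity is reported as IC₅₀ (nM).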

[3] = target: Cathepsin B (Homo sapiens, UniProt P07858); test: Inhibition of human liver Cathepsin B using Z-Arg-Arg-aminomethylcoumarin as substrate incubated for 5 mins prior to substrate addition measured for 5 mins by fluorometric analysis
Outline: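 Assay run with 2% DMSO in the well and a five-minute pre-incubation before substrate. Substrate was used at 60 µM. Activity is reported as IC₅₀ (nM).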

Procathepsin L, sequence (P07711 whole entry): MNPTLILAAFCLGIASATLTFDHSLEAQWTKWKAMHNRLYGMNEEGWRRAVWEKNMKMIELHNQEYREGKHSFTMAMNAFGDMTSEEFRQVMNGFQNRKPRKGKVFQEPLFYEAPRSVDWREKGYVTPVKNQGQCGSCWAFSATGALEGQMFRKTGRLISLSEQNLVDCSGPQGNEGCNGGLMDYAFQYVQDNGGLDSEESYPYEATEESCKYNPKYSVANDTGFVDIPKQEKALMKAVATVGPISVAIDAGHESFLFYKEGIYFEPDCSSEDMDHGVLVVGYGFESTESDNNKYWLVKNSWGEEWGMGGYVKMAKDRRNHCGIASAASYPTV

| SMILES | Ratio IC50 [1] | IC50 [2] [µM] | IC50 [3] [µM] |
| --- | --- | --- | --- |
| NC(=S)N/N=C1\CCN([N+](=O)[O-])c2ccc([N+](=O)[O-])cc21 | > 20 | 0.228 | > 10 |
| CS(=O)(=O)c1ccc2c(c1)/C(=N/NC(N)=S)CCS2(=O)=O |  | > 10 | > 10 |
| NC(=S)N/N=C1\CCNc2ccc(Br)cc21 | > 20 | 0.164 | > 10 |
| COc1cccc2c1CCC/C2=N\NC(N)=S |  | > 10 | > 10 |
| NC(=S)N/N=C1\CCCSc2cc(F)c(F)cc21 |  | ≥ 10 | > 10 |
| NC(=S)N/N=C1\CCN([N+](=O)[O-])c2ccccc21 |  | > 10 | > 10 |
| NC(=S)N/N=C1\CC(c2ccccc2)Oc2ccccc21 (configuration not stated) |  | > 10 | > 10 |
| NC(=S)N/N=C1\CCCCc2ccccc21 |  | > 10 | > 10 |
| CC(=O)N1CC/C(=N\NC(N)=S)c2ccccc21 |  | > 10 | > 10 |
| COc1ccc2c(c1)/C(=N/NC(N)=S)CCC2 |  | > 10 | > 10 |
| NC(=S)N/N=C1\CCNc2ccccc21 |  | > 10 | > 10 |
| NC(=S)N/N=C1\CCCc2c(O)cccc21 |  | > 10 | > 10 |
| NC(=S)N/N=C1\CCNc2c(Cc3ccccc3)cccc21 |  | > 10 | > 10 |
| COc1ccc2c(c1)CCC/C2=N\NC(N)=S |  | > 10 | > 10 |
| NC(=S)N/N=C1\CCS(=O)(=O)c2ccc(N)cc21 |  | > 10 | > 10 |
| NC(=S)N/N=C1\CCCS(=O)(=O)c2cc(F)c(F)cc21 |  | > 10 | > 10 |
| NC(=S)N/N=C1\CCc2ccccc2C1 |  | > 10 | > 10 |
| NC(=S)N/N=C1\CC(Nc2ccccc2)c2ccc(Br)cc21 (configuration not stated) |  | > 10 | > 10 |
| CN1CC/C(=N\NC(N)=S)c2cc(Br)ccc21 |  | > 10 | > 10 |

Further lines, results first:

| Ratio IC50 [1] | IC50 [2] [µM] | IC50 [3] [µM] | SMILES |
| --- | --- | --- | --- |
| > 20 | 0.369 | > 10 | NC(=S)N/N=C1\CCOc2ccc(Cl)cc21 |
| > 15.2 | 0.658 | > 10 | NC(=S)N/N=C1\CCCSc2ccc([N+](=O)[O-])cc21 |
| > 20 | 0.449 | > 10 | NC(=S)N/N=C1\CCNc2ccc([N+](=O)[O-])cc21 |
|  | > 10 | > 10 | N=C(N)N/N=C1\CCS(=O)(=O)c2ccc([N+](=O)[O-])cc21 |
|  | > 10 | > 10 | NC(=S)N/N=C1\CCc2ccc(Br)cc21 |
|  | > 10 | > 10 | NC(=S)N/N=C1\CCCc2cc(N)ccc21 |
|  | > 10 | > 10 | N=C(N)N/N=C1\CCSc2ccc([N+](=O)[O-])cc21 |
|  | > 10 | > 10 | NC(=S)NN=C1c2cc([N+](=O)[O-])ccc2-c2ccc([N+](=O)[O-])cc21 |
|  | > 10 | > 10 | NC(=S)N/N=C1\CCCS(=O)(=O)c2ccc([N+](=O)[O-])cc21 |
| > 5.7 | 1.74 | > 10 | NC(=S)N/N=C1\CC[S+]([O-])c2ccc([N+](=O)[O-])cc21 (configuration not stated) |
| > 20 | 0.338 | > 10 | NC(=S)N/N=C1\CCNc2c1cc([N+](=O)[O-])cc2[N+](=O)[O-] |
